Reference: ChEMBL document CHEMBL4011636, “Utilization of an Active Site Mutant Receptor for the Identification of Potent and Selective Atypical 5-HT2C Receptor Agonists” (J Med Chem, 2017)
Calls of active or inactive are those of the source.

Tests used:
[1] = Plasma concentration in Sprague-Dawley rat at 30 mg/kg, po measured at 3 hrs post dose by LC/MS-MS analysis; assay type: ADME, organism-based
How it was run: (§1)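 Male rats given 30 mg/kg orally in 0.15% docusate sodium/2% PVP-K/97.85% water. Plasma and brain were sampled at a single time point after dosing. Brain was diluted 1:2 (vol/weight) with water before homogenization (dilution factor 3). Concentrations were measured by LC/MS−MS after acetonitrile protein precipitation. Values are the average of three animals; B/P is the brain to plasma ratio.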

Rattus norvegicus [2] = assay: Antiobesity activity in ad libitum feeding Sprague-Dawley rat model assessed as reduction in food pellet consumption administered po at 60 mins prior to the onset of the dark cycle followed by incubation for first 8 hrs in light cycle and 12 hrs in dark cycle; assay type: functional, organism-based
How it was run: (§2)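 Male Sprague Dawley rats (~225 g; n = 6), trained in operant chambers, dosed orally with compound or vehicle (14% PPG, 1% Tween, 85% water) 60 min before dark onset. Food intake was monitored in individual boxes for 20 h (12 h dark plus first 8 h light). Percent reduction was computed from drug-treated versus vehicle-treated total intake.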

[3] = Permeability of compound at pH 7.4 by PAMPA; assay type: physicochemical; settings: read-out: permeability
[4] = Ratio of drug uptake in Sprague-Dawley rat brain to plasma at 30 mg/kg, po measured at 3 hrs post dose by LC/MS-MS analysis; assay type: ADME, organism-based; settings: read-out: BPR; how it was run: as §1
[5] = biological target: T1, 5-hydroxytryptamine receptor 2B (Homo sapiens, UniProt P41595); assay: Intrinsic activity at recombinant human 5-HT2B receptor expressed in HEK293E cells assessed as induction of intracellular Ca2+ levels after 90 secs by Fluo-4-dye based FLIPR assay relative to serotonin; assay type: functional, cell-based; settings: HEK293
T1 sequence (P41595 whole entry, canonical isoform): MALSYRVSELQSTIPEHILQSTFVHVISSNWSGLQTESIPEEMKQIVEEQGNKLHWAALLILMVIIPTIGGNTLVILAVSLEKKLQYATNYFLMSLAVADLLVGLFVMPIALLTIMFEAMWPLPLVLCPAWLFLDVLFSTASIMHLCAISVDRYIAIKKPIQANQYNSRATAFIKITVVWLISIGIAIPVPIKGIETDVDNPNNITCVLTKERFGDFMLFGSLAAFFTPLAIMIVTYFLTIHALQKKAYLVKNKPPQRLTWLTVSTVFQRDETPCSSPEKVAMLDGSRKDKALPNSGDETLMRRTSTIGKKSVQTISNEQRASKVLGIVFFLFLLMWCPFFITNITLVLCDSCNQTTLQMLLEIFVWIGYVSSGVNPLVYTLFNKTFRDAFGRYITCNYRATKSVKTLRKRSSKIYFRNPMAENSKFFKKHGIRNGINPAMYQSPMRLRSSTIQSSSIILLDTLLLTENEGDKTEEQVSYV
How it was run: (§3)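 FLIPR Fluo-4 Ca2+ assay in HEK293E cells stably expressing the human receptor (VNV isoform for 5-HT2C), eleven-point concentration series, 90 s read. Response normalized to 3 μM serotonin on the same plate (defined as IA = 1). Intrinsic activity taken from a four-parameter logistic fit.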

Rattus norvegicus [6] = assay: Antiobesity activity in ad libitum feeding Sprague-Dawley rat model assessed as reduction in food pellet consumption at 30 mg/kg, po administered at 60 mins prior to the onset of the dark cycle followed by incubation for first 8 hrs in light cycle and 12 hrs in dark cycle; assay type: functional; set-up: scale not given: the % may be the effect or the level left; how it was run: as §2
[7] = Protein binding in human plasma; assay type: ADME, cell-free; settings: read-out: PPB (converted)
Rattus norvegicus [8] = assay: Toxicity in ad libitum feeding Sprague-Dawley rat model assessed as reduction in water intake at 3 to 30 mg/kg, po administered at 60 mins prior to the onset of the dark cycle followed by incubation for first 8 hrs in light cycle and 12 hrs in dark cycle; assay type: organism-based; settings: in vivo
Rattus norvegicus [9] = assay: Antiobesity activity in ad libitum feeding Sprague-Dawley rat model assessed as reduction in food intake at 30 mg/kg, po administered at 60 mins prior to the onset of the dark cycle followed by incubation for first 8 hrs in light cycle and 12 hrs in dark cycle; assay type: functional; set-up: scale not given: the % may be the effect or the level left; how it was run: as §2
[10] = Permeability across apical to basolateral side in human Caco2 cells; assay type: ADME, cell-based; settings: Caco-2, read-out: permeability
[11] = Efflux ratio of permeability across basolateral to apical side in human Caco2 cells; assay type: ADME, cell-based; settings: Caco-2
[12] = Protein binding in rat plasma; assay type: ADME, cell-free; settings: read-out: PPB (converted)
[13] = Permeability of compound at pH 5.5 by PAMPA; assay type: physicochemical; settings: read-out: permeability
[14] = Metabolic stability in human liver microsomes assessed as parent compound remaining at […] after 10 mins; assay type: ADME, microsome; settings: read-out: Stability
[15] = Half life in rat microsomes; assay type: ADME, Microsome
[16] = biological target: T1, 5-hydroxytryptamine receptor 2B; assay: Agonist activity at recombinant human 5-HT2B receptor expressed in HEK293E cells assessed as induction of intracellular Ca2+ levels after 90 secs by Fluo-4-dye based FLIPR assay; assay type: cell-based, HEK293
How it was run: (§4)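 HEK293E cells stably expressing human receptor (VNV isoform for 5-HT2C; ~400−795 fmol/mg protein), grown in DMEM with 10% dialyzed FBS and G418. Cells plated at 20 000/well in serum-free DMEM overnight at 37 °C, then loaded 1 h at room temperature with 5 μM Fluo-4 in HBSS/25 mM HEPES. Eleven compound concentrations added on FLIPR, Ca2+ signal read for 90 s. EC50 from a four-parameter logistic fit, at least triplicate.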

[17] = Permeability across basolateral to apical side in human Caco2 cells; assay type: ADME, cell-based; settings: Caco-2, read-out: permeability
Rattus norvegicus [18] = assay: Antiobesity activity in ad libitum feeding Sprague-Dawley rat model assessed as reduction in food pellet consumption at 3 to 10 mg/kg, po administered at 60 mins prior to the onset of the dark cycle measured at first 4 hrs post last dose; assay type: functional, organism-based
How it was run: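 Male Sprague Dawley rats (n = 6) dosed orally 60 min before dark onset with 3 or 10 mg/kg, in vehicle of 14% PPG, 1% Tween, 85% water. Food pellet consumption was recorded in operant boxes and compared with vehicle over the first 4 h.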

Rattus norvegicus [19] = assay: Toxicity in ad libitum feeding Sprague-Dawley rat model assessed as effect on locomotor activity at 3 to 30 mg/kg, po administered at 60 mins prior to the onset of the dark cycle followed by incubation for first 8 hrs in light cycle and 12 hrs in dark cycle; assay type: organism-based; settings: in vivo
[20] = Half life in human microsomes; assay type: ADME, Microsome
Rattus norvegicus [21] = assay: Antiobesity activity in ad libitum feeding Sprague-Dawley rat model assessed as reduction in food intake at 30 mg/kg, po administered at 60 mins prior to the onset of the dark cycle followed by incubation for first 8 hrs in light cycle and 12 hrs in dark cycle in presence of 5-HT2C anatgonist SB-243213; assay type: functional; set-up: scale not given: the % may be the effect or the level left
[22] = Drug uptake in Sprague-Dawley rat brain at 30 mg/kg, po measured at 3 hrs post dose by LC/MS-MS analysis; assay type: ADME, organism-based; settings: read-out: Drug uptake; how it was run: as §1
[23] = biological target: 5-hydroxytryptamine receptor 2A (Homo sapiens, UniProt P28223); assay: Agonist activity at recombinant human 5-HT2A receptor expressed in HEK293E cells assessed as induction of intracellular Ca2+ levels after 90 secs by Fluo-4-dye based FLIPR assay; assay type: cell-based, HEK293; how it was run: as §4
5-hydroxytryptamine receptor 2A, sequence (P28223 whole entry): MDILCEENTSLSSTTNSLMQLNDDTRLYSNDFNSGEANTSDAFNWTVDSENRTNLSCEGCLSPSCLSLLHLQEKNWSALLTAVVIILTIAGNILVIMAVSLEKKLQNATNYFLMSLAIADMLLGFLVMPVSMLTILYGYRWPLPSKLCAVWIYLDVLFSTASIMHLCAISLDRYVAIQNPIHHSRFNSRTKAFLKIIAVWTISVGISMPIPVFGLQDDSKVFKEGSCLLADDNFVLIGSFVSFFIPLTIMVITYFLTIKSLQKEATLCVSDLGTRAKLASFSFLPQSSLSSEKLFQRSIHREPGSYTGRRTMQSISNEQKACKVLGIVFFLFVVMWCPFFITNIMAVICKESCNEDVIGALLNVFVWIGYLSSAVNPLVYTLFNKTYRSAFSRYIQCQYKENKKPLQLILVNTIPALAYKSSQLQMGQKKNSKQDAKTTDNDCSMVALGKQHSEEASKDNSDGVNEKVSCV

[24] = biological target: T2, 5-hydroxytryptamine receptor 2C (Homo sapiens, UniProt P28335); assay: Agonist activity at recombinant human 5-HT2C receptor expressed in HEK293E cells assessed as induction of intracellular Ca2+ levels after 90 secs by Fluo-4-dye based FLIPR assay; assay type: functional, cell-based, HEK293; how it was run: as §4
T2 sequence (P28335 whole entry): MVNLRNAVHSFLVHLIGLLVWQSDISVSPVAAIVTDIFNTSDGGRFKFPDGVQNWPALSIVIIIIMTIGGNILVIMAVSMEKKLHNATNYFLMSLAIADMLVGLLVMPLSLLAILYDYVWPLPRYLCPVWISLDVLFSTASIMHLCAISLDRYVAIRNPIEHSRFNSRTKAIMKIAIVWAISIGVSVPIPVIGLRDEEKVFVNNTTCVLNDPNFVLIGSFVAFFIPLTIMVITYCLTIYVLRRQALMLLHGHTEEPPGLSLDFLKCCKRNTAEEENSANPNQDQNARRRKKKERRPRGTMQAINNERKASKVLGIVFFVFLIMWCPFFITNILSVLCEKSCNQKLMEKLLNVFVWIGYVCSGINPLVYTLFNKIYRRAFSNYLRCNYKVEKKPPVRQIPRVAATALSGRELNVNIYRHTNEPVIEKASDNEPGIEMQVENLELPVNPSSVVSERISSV

[25] = biological target: T3, 5-hydroxytryptamine receptor 2C (Homo sapiens) (UniProt P28335); assay: Intrinsic activity at recombinant human 5-HT2C receptor expressed in HEK293E cells assessed as induction of intracellular Ca2+ levels after 90 secs by Fluo-4-dye based FLIPR assay relative to serotonin; assay type: functional, cell-based; settings: HEK293; how it was run: as §3
T3 sequence (whole entry): T2 sequence (P28335 whole entry)

[26] = Ratio of drug uptake in Sprague-Dawley rat brain to plasma at 1 mg/kg, iv measured at 1 hr post dose by LC/MS-MS analysis; assay type: ADME, organism-based; settings: read-out: BPR
[27] = Ratio of drug uptake in Sprague-Dawley rat brain to plasma at 30 mg/kg, po measured at 7 hrs post dose by LC/MS-MS analysis; assay type: ADME, organism-based; settings: read-out: BPR; how it was run: as §1
[28] = Substrate activity at human P-gp; assay type: ADME
[29] = Drug uptake in Sprague-Dawley rat brain at 1 mg/kg, iv measured at 1 hr post dose by LC/MS-MS analysis
[30] = Plasma concentration in Sprague-Dawley rat at 1 mg/kg, iv measured at 1 hr post dose by LC/MS-MS analysis; assay type: ADME, organism-based
[31] = Plasma concentration in Sprague-Dawley rat at 30 mg/kg, po measured at 7 hrs post dose by LC/MS-MS analysis; assay type: ADME, organism-based; how it was run: as §1
[32] = Substrate activity at rat P-gp; assay type: ADME
[33] = Drug uptake in Sprague-Dawley rat brain at 30 mg/kg, po measured at 7 hrs post dose by LC/MS-MS analysis; assay type: ADME, organism-based; settings: read-out: Drug uptake; how it was run: as §1
[34] = Metabolic stability in rat liver microsomes assessed as parent compound remaining at […] after 10 mins; assay type: ADME, microsome; settings: read-out: Stability

Papp [3] [×10⁻⁶ cm/s] | fraction unbound [7] | Papp A→B [10] [×10⁻⁶ cm/s] | efflux ratio [11] | fraction unbound [12] | Papp [13] [×10⁻⁶ cm/s] | remaining at 10 min [14] [%] | half-life [15] [min] | EC50 [16] [nM] | Papp B→A [17] [×10⁻⁶ cm/s] | half-life [20] [min] | EC50 [23] [nM] | EC50 [24] [nM] | Intrinsic activity [25] | SMILES | other results
88.9 | 0.062 | 77.7 | 0.7 | 0.079 | 72.7 | 61 | 25 | 48 | 52.8 | 16 | 635 | 5 | 0.8 | CCn1nc(-c2cccc3cccnc23)cc1-c1ccc(N)nn1 | concentration at 3 h [1]: 7540 nM; Activity (Rattus norvegicus [2]): Dose-dependent effect; Kp at 3 h [4]: 0.9; Intrinsic activity [5]: 0.2; Activity (Rattus norvegicus [6]): 24%; Activity (Rattus norvegicus [8]): Non-Toxic; Activity (Rattus norvegicus [9]): 38%; Activity (Rattus norvegicus [18]): Active; Activity (Rattus norvegicus [19]): Non-Toxic; Activity (Rattus norvegicus [21]): 12%; concentration at 3 h [22]: 3920 nM
73.9 | 0.005 | 32.9 | 0.5 | 0.004 | 60.7 | 80 | 6 | > 10000 | 17.5 | 21 | > 10000 | 6 | 1 to 1.1 | Cc1nc(-c2cccc3ccccc23)sc1C(=O)N1CCC(CO)CC1 | Kp at 1 h [26]: 0.15; Kp at 7 h [27]: 0.05; Activity [28]: Not Active; concentration at 1 h [29]: 76 nM; concentration at 1 h [30]: 569 nM; concentration at 7 h [31]: 736 nM; Activity [32]: Active; concentration at 7 h [33]: 35 nM; remaining at 10 min [34]: 24%
